Data published in ChEMBL document CHEMBL1142458, “Computational structure-activity relationship analysis of non-peptide inducers of macrophage tumor necrosis factor-alpha production” (Bioorg Med Chem, 2008).
Active and inactive are the calls of the source. How the calls were made is not given here.

Columns and labels:
J774.A1 [1] = assay: Stimulation of TNFalpha production in mouse J774.A1 cells at 50 uM after 24 hrs by ELISA relative to untreated control; format: functional
Outline: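 Murine J774.A1 macrophages grown in DMEM with 10% heat-inactivated FBS and 10 mM HEPES at 37°C under 5% CO2, detached by scraping. Plated at 2×10^5 cells/well in medium with 3% FBS and exposed 24 hr to compound, DMSO vehicle or LPS. Supernatant TNF-α measured by murine ELISA against a standard curve. Reported as fold-increase over DMSO control.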

J774.A1 [2] = assay: Cytotoxicity against mouse J774.A1 cells assessed as effect on cell viability at <=50 uM after 24 hrs; format: cell-based; details: j774.a1, 24 h

Compound	Activity (J774.A1 [1])	Activity (J774.A1 [2])	fold change (FC) (J774.A1 [1])
O=C(N/N=C/c1cc(/N=N\c2cccc3ccccc23)ccc1O)c1ccc2c(c1)OCO2	inactive		
O=C(N/N=C/c1ccc(-c2cccc(Br)c2)o1)c1ccccn1	inactive	Non-toxic	
O=C(N/N=C/c1ccc(-c2ccc(Cl)c(Cl)c2)o1)c1ccc2c(c1)OCO2			<5
O=C(N/N=C/c1ccc(-c2ccc(Cl)cc2)o1)c1ccncc1	inactive	Non-toxic	
Cc1ccc(C(=O)N/N=C/c2ccc(-c3ccc(C)c(Cl)c3)o2)cn1		Non-toxic	21
O=C(N/N=C/c1ccc(-c2ccc(Cl)cc2)o1)c1cncc(Br)c1		Non-toxic	25
COc1cc(/C=N\NC(=O)c2ccc3c(c2)OCO3)ccc1OCc1ccccc1			7
O=C(N/N=C/c1ccco1)c1cccc(F)c1	inactive		
Cc1ccc(C(=O)N/N=C/c2ccc(-c3cc(Cl)ccc3Cl)o2)cn1	inactive	Non-toxic	
O=C(N/N=C/c1ccc([N+](=O)[O-])o1)c1cc([N+](=O)[O-])cc([N+](=O)[O-])c1O	inactive		
CCOc1ncccc1C(=O)N/N=C/c1ccc([N+](=O)[O-])o1	inactive		
O=C(N/N=C/c1ccc(-c2cc(Cl)c(Cl)cc2Cl)o1)c1cccnc1	inactive	Non-toxic	
O=C(N/N=C/c1ccco1)c1ccccc1	inactive		
O=C(N/N=C/c1ccc(-c2cccc(C(F)(F)F)c2)o1)c1ccc(F)cc1			35
COc1ccc(Br)cc1C(=O)N/N=C/c1ccc(C)o1	inactive		
COc1ccc(C(=O)N/N=C\c2ccc(N(C)C)cc2)cc1	inactive		
O=C(N/N=C/c1ccc(-c2ccc([N+](=O)[O-])cc2Cl)o1)c1ccc2c(c1)OCO2			35
CCc1ccc(C(=O)N/N=C/c2ccc(-c3ccc(C)c(Cl)c3)o2)nc1	inactive	Non-toxic	
COc1ccc(Cl)cc1/C=N/NC(=O)c1ccc2c(c1)OCCO2	inactive		
COc1ccc(/C(C)=N/NC(=O)c2ccc3c(c2)OCCO3)cc1[N+](=O)[O-]	inactive		
Cc1ccc(C(=O)N/N=C/c2ccc(-c3ccc(Cl)cc3)o2)cn1	inactive	Non-toxic	
COc1ccc(-c2ccc(/C=N/NC(=O)c3ccc([N+](=O)[O-])cc3)o2)cc1Cl	inactive		

Compound	Activity (J774.A1 [1])	Activity (J774.A1 [2])	fold change (FC) (J774.A1 [1])
O=C(N/N=C/c1ccc(-c2ccccc2Cl)o1)c1cccnc1	inactive	Non-toxic	
O=C(N/N=C/c1ccc(-c2ccc(Cl)cc2)o1)c1cccnc1		Non-toxic	15
O=C(N/N=C/c1ccc([N+](=O)[O-])o1)c1ccc(O)cc1O	inactive		
O=C(N/N=C/c1ccco1)c1ccc(Cl)cc1Cl	inactive		
O=C(N/N=C/c1ccc(I)o1)c1ccccc1F	inactive		
O=C(N/N=C/c1ccc(-c2ccc(Cl)c(Cl)c2)o1)c1ccccc1O	inactive		
COc1ccc(/C=N/NC(=O)c2ccc3c(c2)OCO3)c(OC)c1	inactive		
O=C(N/N=C/c1ccc(-c2ccc(Cl)cc2Cl)o1)c1ccccc1[N+](=O)[O-]	inactive		
O=C(N/N=C/c1ccc(-c2cccc(Cl)c2Cl)o1)c1ccccc1			8
O=C(N/N=C/c1ccco1)c1ccc(Br)cc1O	inactive		
O=C(N/N=C/c1ccc(-c2ccc(Br)cc2)o1)c1cccnc1	inactive	Non-toxic	
CC(C)(C)c1ccc(C(=O)N/N=C/c2ccc(-c3ccc([N+](=O)[O-])cc3)o2)cc1	inactive		
O=C(N/N=C/c1ccc(-c2cc(Cl)ccc2Cl)o1)c1ccc([N+](=O)[O-])cc1			<5
CN(C)c1ccc(/C=N/NC(=O)c2ccc3c(c2)OCO3)cc1	inactive		
CN(C)c1ccc(/C=N\NC(=O)c2ccccc2O)cc1	inactive		
O=C(N/N=C/c1c(O)ccc2ccccc12)c1ccc2c(c1)OCO2	inactive		
Cc1ccc(C(=O)N/N=C/c2ccc(C)o2)cc1	inactive		
Cc1ccc(-c2ccc(/C=N/NC(=O)c3ccncc3)o2)cc1Cl		Non-toxic	50
Cc1ccc(C(=O)N/N=C/c2ccc(-c3cccc(Br)c3)o2)cn1	inactive	Non-toxic	
O=C(N/N=C/c1ccc(-c2ccccc2Cl)o1)c1ccc(Cl)cc1Cl			<5
COc1ccccc1OCc1ccc(C(=O)N/N=C/c2ccco2)cc1	inactive		
Cc1ccc(C(=O)N/N=C/c2ccc(-c3cccc(C(F)(F)F)c3)o2)cn1			<5

Compound	Activity (J774.A1 [1])	Activity (J774.A1 [2])	fold change (FC) (J774.A1 [1])
COc1cc(/C=N\NC(=O)c2cccc(C)c2O)ccc1OCc1ccccc1	inactive		
COc1ccc(C(=O)N/N=C/c2ccc(-c3ccc(Cl)c(C(=O)O)c3)o2)cc1	inactive		
O=C(N/N=C/c1cc(/N=N\c2cccc(C(F)(F)F)c2)ccc1O)c1ccc2c(c1)OCO2	inactive		
O=C(/C=C/c1ccco1)Oc1cccc(/C=N/NC(=O)c2ccc3c(c2)OCO3)c1	inactive		
Cc1ccc(C(=O)N/N=C/c2ccc(-c3cccc(Cl)c3)o2)cn1	inactive	Non-toxic	
CN(C)c1ccc(/C=N\NC(=O)c2ccc([N+](=O)[O-])cc2)cc1			25
O=C(/C=C\c1ccco1)Oc1ccc(/C=N\NC(=O)c2ccc3c(c2)OCO3)cc1	inactive		
CC(C)N1C(=O)/C(=N\NC(=O)c2ccc3c(c2)OCO3)c2ccccc21	inactive		
CN(C)c1ccc(/C=N\NC(=O)c2cccc(F)c2)cc1	inactive		
O=C(N/N=C/c1ccc(-c2ccc(Cl)cc2Cl)o1)c1cncc(Br)c1	inactive	Non-toxic	
CCN1C(=O)/C(=N\NC(=O)c2ccc3c(c2)OCO3)c2ccccc21	inactive		
O=C(N/N=C/c1ccc(-c2cccc(C(F)(F)F)c2)o1)c1ccc(Br)cc1	inactive		
Cc1cc(C)n(Cc2ccc(C(=O)N/N=C/c3ccco3)cc2)n1	inactive		
COc1cc(/C=N\NC(=O)c2ccc3c(c2)OCO3)ccc1OC(=O)c1ccco1	inactive		
O=C(N/N=C/c1ccc(-c2ccc(Cl)c(Cl)c2)o1)c1ccncc1	inactive	Non-toxic	
C/C(=N\NC(=O)c1ccc2c(c1)OCO2)c1cccc([N+](=O)[O-])c1	inactive		
Cc1ccc(-c2ccc(/C=N/NC(=O)c3cncc(Br)c3)o2)cc1Cl		Non-toxic	10
O=C(N/N=C/c1ccc(-c2cccc(Br)c2)o1)c1cccnc1			50
O=C(N/N=C/c1ccc(-c2ccc(O)c(C(=O)O)c2)o1)c1cccnc1	inactive		
O=C(N/N=C/c1ccc(Br)o1)c1ccccc1	inactive		
O=C(N/N=C/c1ccco1)c1cccnc1	inactive		
O=C(N/N=C/c1ccc(-c2cccc(Cl)c2Cl)o1)c1cccnc1	inactive	Non-toxic	

Compound	Activity (J774.A1 [1])	Activity (J774.A1 [2])	fold change (FC) (J774.A1 [1])
O=C(N/N=C1\C(=O)N(Cc2cccc3ccccc23)c2ccccc21)c1ccc2c(c1)OCO2	inactive		
O=C(N/N=C/c1cc(Br)cc(Br)c1OC(=O)c1ccccc1)c1ccc2c(c1)OCO2			<5
CCOc1cc(/C=N\NC(=O)c2ccc3c(c2)OCO3)ccc1OC(=O)c1ccc(Br)cc1			<5
Cc1ccc(C(=O)N/N=C/c2ccc(-c3ccc(Cl)c(Cl)c3)o2)cn1	inactive	Non-toxic	
COc1cc(Br)ccc1C(=O)N/N=C/c1ccco1	inactive		
Cc1ccc(C(=O)N/N=C/c2ccc(-c3cc(Cl)c(Cl)cc3Cl)o2)cn1			<5
O=C(N/N=C/c1ccc(-c2cccc(C(F)(F)F)c2)o1)c1ccc([N+](=O)[O-])cc1			<5
O=C(O)COc1ccccc1/C=N/NC(=O)c1ccc2c(c1)OCO2	inactive		
Cc1ccc(C(=O)N/N=C/c2ccc(-c3ccc(Cl)cc3Cl)o2)cn1	inactive	Non-toxic	
O=C(N/N=C/c1ccc(-c2cccc(Cl)c2)o1)c1ccc([N+](=O)[O-])cc1	inactive		
O=C(N/N=C/c1cc(Br)c(Br)o1)c1ccc2c(c1)OCO2			<5
O=C(N/N=C/c1ccc(-c2ccc([N+](=O)[O-])cc2)o1)c1cccc(O)c1	inactive		
O=C(N/N=C/c1ccc(-c2ccc(Cl)c([N+](=O)[O-])c2)o1)c1ccc2c(c1)OCO2	inactive		
O=C(N/N=C/c1cc(Br)c(Br)o1)c1ccc2c(c1)OCCO2	inactive		
O=C(N/N=C/c1cc(Br)cc(I)c1O)c1ccc2c(c1)OCCO2	inactive		
O=C(N/N=C/c1ccc(-c2cccc(Cl)c2)o1)c1cccnc1		Non-toxic	17
O=C(N/N=C/c1ccc(-c2cccc(C(F)(F)F)c2)o1)c1cc(I)ccc1Cl			<5
Cc1ccc(C(=O)N/N=C/c2ccc(-c3cccc(Cl)c3Cl)o2)cn1	inactive	Non-toxic	
Cc1ccc(-c2ccc(/C=N/NC(=O)c3cccnc3)o2)cc1Cl		Non-toxic	60
